Reference: publication PMC4831585 (Journal of the American Chemical Society, 2015)
Ends that are not written are not given here.

Columns and labels:
[1] = system: MoaA GG-motif mutants; test: MoaA/MoaC coupled assay / peptide rescue, MoaA GG-motif mutants; format: biochemical, Staphylococcus aureus; conditions: for increase of Km over wt-MoaA: GG-motif mutants with 500 μM 11-mer peptide vs wt-MoaA
[2] = biological target: T1, G340A-MoaA (Staphylococcus aureus, UniProt P69848, G340A); test: MoaA/MoaC coupled assay; format: biochemical; conditions: for activity restoration lower than the 11-mer peptide: G340A-MoaA, peptide 200 μM (Figure 4A)
[3] = biological target: T2, MoaA G340A (Staphylococcus aureus, UniProt P69848, G340A); test: Anaerobic ITC, G340A-MoaA; format: binding
T2 sequence (P69848 1-340 G340A): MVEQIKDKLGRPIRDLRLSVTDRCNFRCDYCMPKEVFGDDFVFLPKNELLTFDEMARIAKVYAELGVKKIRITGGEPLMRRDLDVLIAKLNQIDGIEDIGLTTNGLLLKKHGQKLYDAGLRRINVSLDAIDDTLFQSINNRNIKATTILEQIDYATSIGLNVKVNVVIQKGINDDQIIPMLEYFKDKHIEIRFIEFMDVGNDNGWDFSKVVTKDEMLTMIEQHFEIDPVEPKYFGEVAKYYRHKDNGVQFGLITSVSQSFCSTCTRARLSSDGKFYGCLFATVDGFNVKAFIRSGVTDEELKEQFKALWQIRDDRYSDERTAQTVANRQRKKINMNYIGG
In short: (§1)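 His6-tagged S. aureus MoaA (wild type or GG-motif point mutants) was expressed in E. coli, purified and reconstituted anaerobically. […] Run as 29 injections at 24 °C, 307 rpm, with degassed buffer-only control titration.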

[4] = biological target: T3, wt-MoaA (Staphylococcus aureus, UniProt P69848); test: Anaerobic ITC, wt-MoaA; format: binding
In short: as §1

[5] = biological target: T3, wt-MoaA; test: Abortive SAM cleavage; format: biochemical; conditions: 5′-dA vs cPMP amounts, triplicate, SD
[6] = biological target: MoaA G339A (Staphylococcus aureus, UniProt P69848, G339A); test: Anaerobic ITC, G339A-MoaA; format: binding
In short: as §1

[7] = biological target: T1, G340A-MoaA; test: Abortive SAM cleavage; format: biochemical; conditions: G340A-MoaA with 11-mer wt peptide, 5′-dA vs cPMP amounts; triplicate, SD
[8] = biological target: T3, wt-MoaA; conditions: [3′-D]GTP vs GTP as substrate; wt-MoaA reaction; cited from earlier work
[9] = biological target: R330A/K331A/K332A-MoaA (Staphylococcus aureus, UniProt P69848, K331A/K332A/R330A); test: MoaA/MoaC coupled assay / peptide rescue, R330A/K331A/K332A-MoaA; format: biochemical; conditions: for activity restoration by peptide: peptide 200 μM (Figure 4A)
[10] = biological target: D198A-MoaA (Staphylococcus aureus, UniProt P69848, D198A); format: biochemical; conditions: without peptide; coupled assay
[11] = with 500 μM 11-mer wt peptide, coupled assay with MoaC, pH 7.6, 25 °C

## Nc1nc2c(ncn2[C@@H]2O[C@H](COP(=O)(O)OP(=O)(O)OP(=O)(O)O)[C@@H](O)[C@H]2O)c(=O)[nH]1 [GTP, Guanosine 5′-triphosphate]
[1]
  increase of Km over wt-MoaA: 2–17 fold
[2]; [11]
  Km: 7.7 ± 3.8 µM
  kcat: 0.000783 ± 5e-05 s⁻¹
[3]
  Kd: 5.2 ± 2.3 µM
[4]
  Kd: 5 ± 3 µM
[5]
  uncoupling (abortive SAM cleavage relative to cPMP formation): 4.1 ± 2.7%
[6]
  Kd: 0.46 ± 0.01 µM
[7]
  uncoupling (abortive SAM cleavage relative to cPMP formation): 8.2 ± 4.8%

## C[S+](CC[C@H](N)C(=O)[O-])C[C@H]1O[C@@H](n2cnc3c(N)ncnc32)[C@H](O)[C@@H]1O (stereo partly drawn) [SAM, S-adenosyl-L-methionine]
[1]
  increase of Km over wt-MoaA: 7–18 fold
[2]; [11]
  Km: 37 ± 14 µM
[3]
  Kd: > 90 µM
[4]
  Kd: 1.7 ± 0.6 µM
[6]
  Kd: > 90 µM

## [2H][C@@]1(O)[C@@H](COP(=O)(O)OP(=O)(O)OP(=O)(O)O)O[C@@H](n2cnc3c(=O)[nH]c(N)nc32)[C@@H]1O [[3′-D]GTP]
[5]
  uncoupling (abortive SAM cleavage relative to cPMP formation): 5.5 ± 3.0%
[8]
  KIE: 1.28 ± 0.05
[7]
  uncoupling (abortive SAM cleavage relative to cPMP formation): 25 ± 6.7%

## INMNYIGG [8-mer]
[2]; coupled assay
  activity restoration lower than the 11-mer peptide: 10 fold
[9]
  activity restoration by peptide: No significant activity restoration

## NYIGG [5-mer]
[2]; coupled assay
  activity restoration lower than the 11-mer peptide: 100 fold
[9]
  activity restoration by peptide: No significant activity restoration

## RKKINMNYIGA
[1]; even at 1.0 mM peptide concentration, coupled assay (Figure 3A)
  restoration of MoaA activity by GG-motif mutated peptide: did not restore the MoaA activity

## RKKINMNYIGG [11-mer wt peptide]
[2]; KD (peptide titration, figure legend), Figure 3C, nonlinear fit to the Hill equation, coupled assay
  Kd: 151 µM
[9]; Kd (peptide titration, figure legend), Figure 4B, nonlinear fit to Hill equation
  Kd: 172 µM

B1: D198A-MoaA: S. aureus MoaA variant with D198A mutation in Loop 14 (protein)
chain: MVEQIKDKLGRPIRDLRLSVTDRCNFRCDYCMPKEVFGDDFVFLPKNELLTFDEMARIAKVYAELGVKKIRITGGEPLMRRDLDVLIAKLNQIDGIEDIGLTTNGLLLKKHGQKLYDAGLRRINVSLDAIDDTLFQSINNRNIKATTILEQIDYATSIGLNVKVNVVIQKGINDDQIIPMLEYFKDKHIEIRFIEFMAVGNDNGWDFSKVVTKDEMLTMIEQHFEIDPVEPKYFGEVAKYYRHKDNGVQFGLITSVSQSFCSTCTRARLSSDGKFYGCLFATVDGFNVKAFIRSGVTDEELKEQFKALWQIRDDRYSDERTAQTVANRQRKKINMNYIGG
[10]
  activity of mutant relative to wt-MoaA: 8 % the activity of wt-MoaA

B2: R330A/K331A/K332A-MoaA (protein)
chain: MVEQIKDKLGRPIRDLRLSVTDRCNFRCDYCMPKEVFGDDFVFLPKNELLTFDEMARIAKVYAELGVKKIRITGGEPLMRRDLDVLIAKLNQIDGIEDIGLTTNGLLLKKHGQKLYDAGLRRINVSLDAIDDTLFQSINNRNIKATTILEQIDYATSIGLNVKVNVVIQKGINDDQIIPMLEYFKDKHIEIRFIEFMDVGNDNGWDFSKVVTKDEMLTMIEQHFEIDPVEPKYFGEVAKYYRHKDNGVQFGLITSVSQSFCSTCTRARLSSDGKFYGCLFATVDGFNVKAFIRSGVTDEELKEQFKALWQIRDDRYSDERTAQTVANRQAAAINMNYIGG
[9]; without peptide
  activity of mutant relative to wt-MoaA: 8 % the activity of wt-MoaA
